Source: ChEMBL document CHEMBL4808165, “Design of Thioether Cyclic Peptide Scaffolds with Passive Permeability and Oral Exposure” (J Med Chem, 2021)
In brackets after ≈: the same amount, converted by molar mass. Positions of bridges follow the written chain, without caps; N, C: chain ends. Non-standard residues stand in square brackets, D forms with d. Residues, ends and D or L forms follow the SMILES beside them. NMeF = CN[C@@H](Cc1ccccc1)C(=O)O; NMeNle = CCCC[C@H](NC)C(=O)O; Nle = CCCC[C@H](N)C(=O)O

What was measured:
[1] = Apparent permeability across apical to basolateral membrane in MDCKII-LE cells measured after 120 mins by RapidFire-MS analysis; format: ADME, cell-based, Canis lupus familiaris; settings: dog, MDCK
In short: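 MDCK-LE (low efflux) cells seeded at about 265,000 cells/cm² on Transwells and cultured 4 days. Apical-to-basal transport run in triplicate at 10 μM in HBSS/10 mM HEPES pH 7.4 with 0.02% BSA, 120 min at 37 °C without shaking. Bestatin used as integrity marker. Donor and acceptor quantified by MS against glyburide internal standard. Papp and % recovery calculated.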

[2] = Cmax in Sprague-Dawley rat systemic circulation at 5 mg/kg, po or 0.5 mg/kg, iv measured up to 24 hrs by HPLC-MS/MS analysis; format: ADME, organism-based; design: dose 5 mg/kg, time <=24
In short: (§1)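 Rat dosing in PEG300:20% Solutol/PBS (10:25:65). IV into a jugular cannula at 0.5 mg/kg (1 mg/kg for some analogues), 1 mL/kg. PO by gavage at 5 mg/kg from a 0.5 mg/mL solution. Blood drawn via jugular cannula at 5 min (IV only), 15 min, 0.5, 1, 2, 4, 7 and 24 h. Plasma analysed by HPLC-MS/MS. Parameters from noncompartmental analysis.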

[3] = Clearance in Sprague-Dawley rat at 5 mg/kg, po or 0.5 mg/kg, iv measured up to 24 hrs by HPLC-MS/MS analysis; format: ADME, organism-based; settings: in vivo; in short: as §1
[4] = AUC in Sprague-Dawley rat systemic circulation at 5 mg/kg, po or 0.5 mg/kg, iv measured up to 24 hrs by HPLC-MS/MS analysis; format: ADME, organism-based; design: dose 5 mg/kg, time <=24; in short: as §1
[5] = Volume of distribution at steady state in Sprague-Dawley rat at 5 mg/kg, po or 0.5 mg/kg, iv measured up to 24 hrs by HPLC-MS/MS analysis; format: ADME, organism-based; settings: in vivo, read-out: Vdss; in short: as §1
[6] = Aqueous solubility of the compound at pH 6.8; format: physicochemical; settings: buffer
In short: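 Thermodynamic (equilibrium) solubility. 10 mM DMSO stock dried down, then pH 6.8 phosphate buffer added to a target of 1 mM. Shaken at 1350 rpm at ambient temperature for 16–24 h. Supernatant centrifuged twice, diluted 200-fold and quantified by RapidFire-MS/MS against a 4-point calibration curve.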

[7] = Oral bioavailability in Sprague-Dawley rat at 5 mg/kg measured up to 24 hrs by HPLC-MS/MS analysis; format: ADME, organism-based; settings: in vivo; in short: as §1
[8] = Clearance in human liver microsomes measured up to 30 mins in presence of NADPH by HPLC-MS/MS analysis; format: ADME, Microsome; settings: read-out: CLH
In short: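 Human liver microsomes at 1.25 mg/mL protein in phosphate buffer pH 7.4. Test article at 10 μM, shaken at 37 °C. Reaction started with 2 mM NADPH/4 mM MgCl₂. Aliquots taken at 0, 5, 15 and 30 min and quenched with acetonitrile containing glibenclamide. Parent remaining measured by LC-MS/MS. Elimination rate constant converted to in vitro clearance.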

[9] = Half life in Sprague-Dawley rat at 5 mg/kg, po or 0.5 mg/kg, iv measured up to 24 hrs by HPLC-MS/MS analysis; format: ADME, organism-based; settings: in vivo; in short: as §1
[10] = 1-Octanol/phosphate buffered-saline distribution coefficient, logD of compound at pH 7.4 measured after 4 hrs by LC-MS analysis; format: physicochemical
In short: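 PBS pH 7.4 and 1-octanol, each pre-saturated with the other. 10 mM DMSO stock, dispensed with an internal reference compound in triplicate and dried. Residue shaken in octanol plus buffer for at least 4 h, then centrifuged to separate phases. Both phases quantified by LC-MS/MS. Log D taken from the phase peak-area ratio, normalised to internal standard.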

[11] = Clearance in Sprague-Dawley rat liver microsomes measured up to 30 mins in presence of NADPH by HPLC-MS/MS analysis; format: ADME, Microsome; settings: read-out: CLH
[12] = Cmax in Sprague-Dawley rat hepatic portal vein circulation at 5 mg/kg, po or 0.5 mg/kg, iv measured up to 24 hrs by HPLC-MS/MS analysis; format: ADME, organism-based; design: dose 5 mg/kg, time <=24
[13] = AUC in Sprague-Dawley rat hepatic portal vein circulation at 5 mg/kg, po or 0.5 mg/kg, iv measured up to 24 hrs by HPLC-MS/MS analysis; format: ADME, organism-based; design: dose 5 mg/kg, time <=24

Row | Structure (SMILES) | Papp A→B at 2 h [1] | Cmax [2] | clearance [3] | AUC at 24 h [4] | Vd [5] | solubility [6] | bioavailability [7] | microsomal CLint [8] | half-life [9] | logD at 4 h [10] | microsomal CLint [11] | Cmax [12] | AUC at 24 h [13]
1 | CCCC[C@@H]1NC(=O)[C@H](Cc2ccccc2)N(C)C(=O)[C@@H]2CCCN2C(=O)[C@H](CCCC)N(C)C(=O)[C@H](Cc2ccccc2)NC(=O)CSC[C@@H](C(=O)NC)NC(=O)[C@H](CCCC)N(C)C1=O ({CH2CO}-F[NMeNle]P[NMeF][Nle][NMeNle]C-NHMe; thioether N-7) | 2.3 ×10⁻⁶ cm/s | 1950 nM | 19 mL/min/kg | 1.31 µM·h | 1.1 L/kg | 9 µM (≈ 8.53 µg/mL) | 84% | ≥ 480 µL/min/mg | 90 min | 4.9 | ≥ 480 µL/min/mg |  | 
2 | CCCC[C@@H]1NC(=O)[C@H](Cc2ccccc2)N(C)C(=O)CSC[C@H](C(=O)NC)N(C)C(=O)[C@H](CCCC)NC(=O)[C@H](CCCC)N(C)C(=O)[C@H](CCCC)NC1=O | 8 ×10⁻⁶ cm/s | 114 nM | 86 mL/min/kg | 0.258 µM·h | 2.1 L/kg | 12 µM (≈ 9.79 µg/mL) | 20% | ≥ 350 µL/min/mg | 54 min | 4.1 | ≥ 350 µL/min/mg | 140 nM | 0.173 µM·h
3 | CCCC[C@@H]1NC(=O)[C@H](CCCC)N(C)C(=O)[C@@H]2CCCN2C(=O)[C@H](CCCC)N(C)C(=O)[C@H](Cc2ccccc2)NC(=O)CSC[C@@H](C(=O)NC)NC(=O)[C@H](CCCC)N(C)C1=O ({CH2CO}-F[NMeNle]P[NMeNle][Nle][NMeNle]C-NHMe; thioether N-7) | 6.4 ×10⁻⁶ cm/s | 868 nM | 35 mL/min/kg | 2.13 µM·h | 1.2 L/kg | 9 µM (≈ 8.22 µg/mL) | 86% | ≥ 480 µL/min/mg | 36 min | 4.8 | ≥ 480 µL/min/mg |  | 
4 | CCCC[C@@H]1NC(=O)C2CCCN2C(=O)[C@H](CCCC)NC(=O)[C@H](Cc2ccccc2)NC(=O)CSC[C@H](C(=O)NC)NC(=O)[C@H](CCCC)NC1=O (stereo not given in full) | 0.6 ×10⁻⁶ cm/s | 1.7 nM | 222 mL/min/kg | 0.0006 µM·h | 2 L/kg | 200 µM (≈ 152 µg/mL) | < 1% | ≥ 350 µL/min/mg | 12 min | 3.1 | ≥ 350 µL/min/mg |  | 
5 | CCCC[C@@H]1NC(=O)[C@H](Cc2ccccc2)NC(=O)CSC[C@H](C(=O)NC)NC(=O)[C@H](CCCC)N(C)C(=O)[C@H](CCCC)NC(=O)[C@H](CCCC)N(C)C1=O | 3.9 ×10⁻⁶ cm/s | 1030 nM | 8.9 mL/min/kg | 2.29 µM·h | 1 L/kg | 5 µM (≈ 4.01 µg/mL) | 19% | ≥ 350 µL/min/mg | 228 min | 4.6 | ≥ 350 µL/min/mg | 819 nM | 1.86 µM·h
6 | CCCC[C@@H]1NC(=O)[C@H](Cc2ccccc2)NC(=O)CSC[C@H](C(=O)NC)NC(=O)[C@H](CCCC)NC(=O)[C@H](CCCC)NC(=O)[C@H](CCCC)NC1=O | 0.6 ×10⁻⁶ cm/s |  | 702 mL/min/kg |  |  | < 4 µM | < 1% | ≥ 350 µL/min/mg | 18 min | 3.6 | ≥ 350 µL/min/mg |  | 
7 | CCCC[C@@H]1NC(=O)[C@H](CCCC)NC(=O)[C@H](CCCC)NC(=O)[C@@H](Cc2ccccc2)NC(=O)CSC[C@H](C(=O)NC)NC(=O)[C@H](CCCC)NC1=O | 0.4 ×10⁻⁶ cm/s |  |  |  |  | 5 µM (≈ 3.87 µg/mL) |  | ≥ 350 µL/min/mg |  | 3.6 | ≥ 350 µL/min/mg |  | 
8 | CCCC[C@@H]1NC(=O)[C@H](CCCC)N(C)C(=O)[C@H](CCCC)NC(=O)[C@H](CCCC)N(C)C(=O)[C@H](CCCC)NC(=O)[C@H](CCCC)N(C)C(=O)[C@@H](Cc2ccccc2)NC(=O)CSC[C@@H](C(=O)NC)NC1=O | < 0.35 ×10⁻⁶ cm/s | 411 nM | 33 mL/min/kg | 1.27 µM·h |  | < 4 µM | 54% | ≥ 120 µL/min/mg |  | 6 | ≥ 120 µL/min/mg |  | 
9 | CCCC[C@@H]1NC(=O)[C@H](CCCC)N(C)C(=O)[C@H](CCCC)NC(=O)[C@H](Cc2ccccc2)N(C)C(=O)[C@H]([C@@H](C)O)NC(=O)[C@H](CCCC)N(C)C(=O)[C@@H](Cc2ccccc2)NC(=O)CSC[C@@H](C(=O)NC)NC1=O | < 0.35 ×10⁻⁶ cm/s | 161 nM | 28.4 mL/min/kg | 0.372 µM·h |  | < 4 µM | 13% | ≥ 120 µL/min/mg |  | 5.2 | ≥ 120 µL/min/mg |  | 
10 | CCCC[C@@H]1NC(=O)[C@H](Cc2ccccc2)N(C)C(=O)CSC[C@H](C(=O)NC)N(C)C(=O)[C@H](CCCC)NC(=O)[C@H](CCCC)N(C)C(=O)C2CCCN2C1=O (stereo not given in full) | 6.3 ×10⁻⁶ cm/s | 152 nM | 72 mL/min/kg | 0.092 µM·h | 1.3 L/kg | 216 µM (≈ 173 µg/mL) | 6% | ≥ 350 µL/min/mg | 18 min | 3.6 | ≥ 350 µL/min/mg |  | 
11 | CCCC[C@@H]1NC(=O)[C@H](CCCC)N(C)C(=O)[C@H](CCCC)NC(=O)[C@H](CCCC)N(C)C(=O)[C@@H](Cc2ccccc2)NC(=O)CSC[C@H](C(=O)NC)NC1=O | 1.5 ×10⁻⁶ cm/s |  |  |  |  | 18 µM (≈ 14.4 µg/mL) |  | ≥ 350 µL/min/mg |  | 4.2 | ≥ 350 µL/min/mg |  | 
12 | CCCC[C@@H]1NC(=O)[C@H](CCCC)NC(=O)[C@H](CCCC)N(C)C(=O)[C@@H]2CCCN2C(=O)[C@H](CCCC)N(C)C(=O)[C@H](Cc2ccccc2)NC(=O)CSC[C@@H](C(=O)NC)NC1=O ({CH2CO}-F[NMeNle]P[NMeNle][Nle][Nle]C-NHMe; thioether N-7) | 0.8 ×10⁻⁶ cm/s | 18 nM | 106 mL/min/kg | 0.01 µM·h | 4.4 L/kg | 9 µM (≈ 8.09 µg/mL) | 1% | ≥ 480 µL/min/mg | 42 min | 4.7 | ≥ 480 µL/min/mg |  | 
13 | CCCC[C@@H]1NC(=O)[C@H](CCCC)NC(=O)[C@H]2CCCN2C(=O)[C@H](CCCC)NC(=O)[C@H](Cc2ccccc2)NC(=O)CSC[C@H](C(=O)NC)NC(=O)[C@H](CCCC)NC1=O | 0.2 ×10⁻⁶ cm/s |  | 72 mL/min/kg |  | 0.2 L/kg | 9 µM (≈ 7.84 µg/mL) | < 1% | ≥ 480 µL/min/mg | 4.8 min | 3.7 | ≥ 480 µL/min/mg |  | 
14 | CCCC[C@@H]1NC(=O)[C@H](Cc2ccccc2)NC(=O)CSC[C@@H](C(=O)NC)NC(=O)[C@H](CCCC)N(C)C(=O)[C@H](CCCC)N(C)C(=O)[C@H](CCCC)N(C)C(=O)[C@H](CCCC)NC(=O)[C@H](CCCC)N(C)C1=O ({CH2CO}-F[Nle][NMeNle][Nle][NMeNle][NMeNle][NMeNle]C-NHMe; thioether N-8) | < 0.35 ×10⁻⁶ cm/s | 436 nM | 12 mL/min/kg | 1.08 µM·h |  | < 4 µM | 17% | ≥ 120 µL/min/mg |  | 6.1 | ≥ 120 µL/min/mg |  | 
